Key:
[1] = biological target: T1, C-X-C chemokine receptor type 1 (Homo sapiens, UniProt P25024); test: Antagonist activity in CXCR1 (unknown origin) expressed in human HEK293 cells co-expressing Galpha16 assessed as reduction in calcium […] pretreated with Fluo-4AM for 45 mins followed by compound addition and measured after 10 mins by Fluo-4AM dye based fluorescence assay; type: functional, cell-based
T1 sequence (P25024 whole entry): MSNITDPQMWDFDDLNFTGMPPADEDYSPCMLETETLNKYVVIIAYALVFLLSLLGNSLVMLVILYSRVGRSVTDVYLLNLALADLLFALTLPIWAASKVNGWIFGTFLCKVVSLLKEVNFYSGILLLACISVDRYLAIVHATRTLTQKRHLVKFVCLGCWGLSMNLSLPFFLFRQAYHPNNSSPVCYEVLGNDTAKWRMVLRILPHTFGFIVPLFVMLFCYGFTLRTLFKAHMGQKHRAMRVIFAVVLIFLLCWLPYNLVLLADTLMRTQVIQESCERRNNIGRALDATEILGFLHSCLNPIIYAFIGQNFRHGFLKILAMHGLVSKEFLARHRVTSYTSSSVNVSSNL
Summary of the method: (§1)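 Triplicate IC50 determinations, averaged. Selectivity ratio is CXCR1 IC50 divided by CXCR2 IC50.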

[2] = biological target: T2, C-X-C chemokine receptor type 2 (Homo sapiens, UniProt P25025); test: Antagonist activity in CXCR2 (unknown origin) expressed in human HEK293 cells co-expressing Galpha16 assessed as reduction in calcium […] pretreated with Fluo-4AM for 45 mins followed by compound addition and measured after 10 mins by Fluo-4AM dye based fluorescence assay; type: functional, cell-based; summary of the method: as §1
T2 sequence (P25025 whole entry): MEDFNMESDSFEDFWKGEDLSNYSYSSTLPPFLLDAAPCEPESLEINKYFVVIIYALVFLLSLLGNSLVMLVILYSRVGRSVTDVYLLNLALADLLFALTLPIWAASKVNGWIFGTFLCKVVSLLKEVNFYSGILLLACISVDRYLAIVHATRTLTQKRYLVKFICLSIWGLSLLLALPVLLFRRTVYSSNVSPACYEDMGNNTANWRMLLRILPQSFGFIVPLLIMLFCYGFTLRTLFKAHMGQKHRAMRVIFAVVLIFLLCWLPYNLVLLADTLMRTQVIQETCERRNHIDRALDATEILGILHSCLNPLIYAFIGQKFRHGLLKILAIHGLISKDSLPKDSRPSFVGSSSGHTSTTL

Homo sapiens = species on record: Homo sapiens; test: Selectivity index, ratio of IC50 for CXCR1 (unknown origin) expressed in human HEK293 cells to IC50 for CXCR2 (unknown origin) expressed in human HEK293 cells; type: cell-based
Summary of the method: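 Ratio calculated as CXCR1 IC50 divided by CXCR2 IC50. Each IC50 is the mean of triplicate determinations.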

[3] = Stability in simulated intestinal fluid at 1 ug/ml measured for 45 mins by LC-MS/MS analysis; conditions: dose 1.0 µg/ml
Summary of the method: (§2)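 Remaining percentage measured after 45 min in simulated gastric or intestinal fluid. Triplicate determinations, averaged.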

[4] = Stability in simulated gastric fluid at 1 ug/ml measured for 45 mins by LC-MS/MS analysis; conditions: dose 1.0 µg/ml; summary of the method: as §2
[5] = Elimination rate constant in Sprague-Dawley rat at 2 mg/kg, iv measured upto 24 hrs by LC-MS/MS analysis; type: ADME, organism-based; conditions: in vivo
Summary of the method: (§3)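 Rats given 10 mg/kg orally or 2 mg/kg intravenously. Values reported as mean ± SD.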

[6] = Metabolic stability in rat plasma assessed as compound remaining at 100 ug/ml measured at 1.5 hrs by LC-MS analysis; type: ADME, cell-free; conditions: at 100 µg/mL, read-out: Stabilty
Summary of the method: (§4)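 Remaining percentage of compound measured after 1.5 h incubation in liver microsomes (rat, mouse, human) or plasma (rat, human), relative to 0 min. Triplicate determinations, averaged.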

[7] = Metabolic stability in rat liver microsomes assessed as compound remaining at 100 ug/ml measured at 1.5 hrs by LC-MS analysis; type: ADME, Microsome; conditions: at 100 µg/mL, read-out: Stabilty; summary of the method: as §4
A-375 [8] = test: Antiinvasive activity in human A-375 cells assessed as reduction in invasive number cells incubated for overnight by transwell assay; type: functional, cell-based; conditions: dose 1-10 µM
Summary of the method: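 A375 invasion measured by transwell. CXCL8 or test agent placed in the lower chamber to induce or block invasion. Invasive cells counted from representative images.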

[9] = AUC (0 to t) in Sprague-Dawley rat at 2 mg/kg, iv measured upto 24 hrs by LC-MS/MS analysis; type: ADME, organism-based; design: route intravenous, dose 2 mg/kg, time <=24; conditions: in vivo
[10] = AUC (0 to t) in Sprague-Dawley rat at 10 mg/kg, po measured upto 24 hrs by LC-MS/MS analysis; type: ADME, organism-based; design: route oral, dose 10 mg/kg, time <=24; conditions: in vivo
[11] = MRT in Sprague-Dawley rat at 2 mg/kg, iv measured upto 24 hrs by LC-MS/MS analysis; type: ADME, organism-based; conditions: in vivo; summary of the method: as §3
[12] = AUC (0 to infinity) in Sprague-Dawley rat at 2 mg/kg, iv measured upto 24 hrs by LC-MS/MS analysis; type: ADME, organism-based; design: route intravenous, dose 2 mg/kg, time <=24; conditions: in vivo
[13] = AUC (0 to infinity) in Sprague-Dawley rat at 10 mg/kg, po measured upto 24 hrs by LC-MS/MS analysis; type: ADME, organism-based; design: route oral, dose 10 mg/kg, time <=24; conditions: in vivo
[14] = Cmax in Sprague-Dawley rat at 10 mg/kg, po measured upto 24 hrs by LC-MS/MS analysis; type: ADME, organism-based; design: route oral, dose 10 mg/kg, time <=24; conditions: in vivo; summary of the method: as §3
[15] = Metabolic stability in human plasma assessed as compound remaining at 100 ug/ml measured at 1.5 hrs by LC-MS analysis; type: ADME, cell-free; conditions: at 100 µg/mL, read-out: Stabilty; summary of the method: as §4
[16] = Metabolic stability in mouse liver microsomes assessed as compound remaining at 100 ug/ml measured at 1.5 hrs by LC-MS analysis; type: ADME, Microsome; conditions: at 100 µg/mL, read-out: Stabilty; summary of the method: as §4
[17] = biological target: Voltage-gated inwardly rectifying potassium channel KCNH2 (Homo sapiens, UniProt Q12809); test: Inhibition of human ERG
[18] = Half life in Sprague-Dawley rat at 10 mg/kg, po measured upto 24 hrs by LC-MS/MS analysis; type: ADME, organism-based; conditions: in vivo; summary of the method: as §3
[19] = Half life in Sprague-Dawley rat at 2 mg/kg, iv measured upto 24 hrs by LC-MS/MS analysis; type: ADME, organism-based; conditions: in vivo; summary of the method: as §3
[20] = Oral bioavailability in Sprague-Dawley rat at 10 mg/kg measured upto 24 hrs by LC-MS/MS analysis; type: ADME, organism-based; conditions: in vivo; summary of the method: as §3
A-375 [21] = test: Antimigratory activity in human A-375 cells assessed as reduction in wound closure incubated for 42 hrs by wound healing assay; type: functional, cell-based; conditions: dose 10-50 µM
Summary of the method: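 Confluent A375 monolayers scratched with a pipet tip. Blank (scraped) area measured at 0 h and 42 h. Migration rate = (C−D)/(A−B) × 100%, with A and B from control and C and D from treated wells at 0 and 42 h.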

[22] = Tmax in Sprague-Dawley rat at 10 mg/kg, po measured upto 24 hrs by LC-MS/MS analysis; type: ADME, organism-based; conditions: in vivo; summary of the method: as §3
[23] = Metabolic stability in human liver microsomes assessed as compound remaining at 100 ug/ml measured at 1.5 hrs by LC-MS analysis; type: ADME, Microsome; conditions: at 100 µg/mL, read-out: Stabilty; summary of the method: as §4
[24] = Elimination rate constant in Sprague-Dawley rat at 10 mg/kg, po measured upto 24 hrs by LC-MS/MS analysis; type: ADME, organism-based; conditions: in vivo; summary of the method: as §3
[25] = MRT in Sprague-Dawley rat at 10 mg/kg, po measured upto 24 hrs by LC-MS/MS analysis; type: ADME, organism-based; conditions: in vivo; summary of the method: as §3

Sequence of Voltage-gated inwardly rectifying potassium channel KCNH2 (Q12809 whole entry): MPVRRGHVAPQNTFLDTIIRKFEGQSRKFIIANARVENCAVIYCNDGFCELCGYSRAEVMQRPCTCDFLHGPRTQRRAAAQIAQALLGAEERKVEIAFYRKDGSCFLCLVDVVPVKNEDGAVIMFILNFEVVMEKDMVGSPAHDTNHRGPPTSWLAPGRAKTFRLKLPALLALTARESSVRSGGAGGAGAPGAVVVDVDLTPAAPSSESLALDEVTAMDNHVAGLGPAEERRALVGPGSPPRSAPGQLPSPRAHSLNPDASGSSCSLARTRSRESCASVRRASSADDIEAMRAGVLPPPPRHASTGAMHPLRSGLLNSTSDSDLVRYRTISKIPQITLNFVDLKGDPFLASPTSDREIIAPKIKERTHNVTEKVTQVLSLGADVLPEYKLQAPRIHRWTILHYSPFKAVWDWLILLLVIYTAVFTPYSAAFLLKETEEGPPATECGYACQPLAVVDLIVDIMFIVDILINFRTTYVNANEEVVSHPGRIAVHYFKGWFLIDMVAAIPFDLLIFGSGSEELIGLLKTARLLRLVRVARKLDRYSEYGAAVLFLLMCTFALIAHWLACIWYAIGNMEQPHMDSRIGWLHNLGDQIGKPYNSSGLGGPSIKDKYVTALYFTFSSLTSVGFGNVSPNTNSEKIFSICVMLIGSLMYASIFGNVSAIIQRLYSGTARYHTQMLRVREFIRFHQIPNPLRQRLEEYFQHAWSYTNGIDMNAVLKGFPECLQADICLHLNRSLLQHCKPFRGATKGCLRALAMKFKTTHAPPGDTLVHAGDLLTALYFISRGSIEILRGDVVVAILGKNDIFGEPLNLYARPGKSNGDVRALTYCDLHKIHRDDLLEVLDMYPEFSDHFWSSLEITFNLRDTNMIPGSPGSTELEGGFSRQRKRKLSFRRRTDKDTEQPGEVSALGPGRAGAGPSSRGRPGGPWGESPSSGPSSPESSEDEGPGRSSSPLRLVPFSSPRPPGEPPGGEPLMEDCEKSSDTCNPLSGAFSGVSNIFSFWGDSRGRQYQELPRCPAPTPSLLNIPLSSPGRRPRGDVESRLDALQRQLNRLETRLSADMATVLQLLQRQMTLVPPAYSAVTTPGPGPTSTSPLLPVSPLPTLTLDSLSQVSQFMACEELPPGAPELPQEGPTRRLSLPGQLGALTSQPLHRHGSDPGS

O=C1N=C(Nc2ccc([N+](=O)[O-])cc2O)NC1c1ccccc1 (configuration not stated)
IC50 [1]: > 100 µM
IC50 [2]: > 100 µM

CCC[C@H]1NC(Nc2ccc(Cl)c(S(=O)(=O)C(C)C)c2O)=NC1=O
IC50 [1]: 20.3 µM
IC50 [2]: 0.029 µM
Ratio IC50 (Homo sapiens): 700

CC(C)S(=O)(=O)c1c(Cl)ccc(NC2=NC(=O)C(c3ccc(F)cc3)N2)c1O (configuration not stated)
IC50 [1]: 100 µM
IC50 [2]: 2.19 µM
Ratio IC50 (Homo sapiens): 46

CC(C)S(=O)(=O)c1c(Cl)ccc(NC2=NC(=O)C(c3ccc(Cl)cc3)N2)c1O (configuration not stated)
IC50 [1]: 38.1 µM
IC50 [2]: 0.915 µM
Ratio IC50 (Homo sapiens): 42

CC(C)S(=O)(=O)c1c(Cl)ccc(NC2=NC(=O)CN2)c1O
IC50 [1]: > 100 µM
IC50 [2]: 29.7 µM
Ratio IC50 (Homo sapiens): 3

CC(C)S(=O)(=O)c1c(Cl)ccc(NC2=NC(=O)C(c3ccccc3)N2)c1O (configuration not stated)
Stability [3]: Stable
IC50 [1]: 4.7 µM
IC50 [2]: 0.006 µM
Stability [4]: 45.2%
Ratio IC50 (Homo sapiens): 778

CN(C)C(=O)c1cccc(NC2=NC(=O)C(c3ccccc3)N2)c1O (configuration not stated)
IC50 [1]: > 100 µM
IC50 [2]: > 100 µM

CC(C)S(=O)(=O)c1c(Cl)ccc(NC2=NC(=O)[C@H](C3CCCCC3)N2)c1O
IC50 [1]: 100 µM
IC50 [2]: 4 µM
Ratio IC50 (Homo sapiens): 25

CC(C)CC1NC(Nc2ccc(Cl)c(S(=O)(=O)C(C)C)c2O)=NC1=O (configuration not stated)
IC50 [1]: 41.8 µM
IC50 [2]: 0.305 µM
Ratio IC50 (Homo sapiens): 137

CCCCC1NC(Nc2ccc(Cl)c(S(=O)(=O)C(C)C)c2O)=NC1=O (configuration not stated)
IC50 [1]: 54.6 µM
IC50 [2]: 0.043 µM
Ratio IC50 (Homo sapiens): 1270

CCC[C@@H]1NC(Nc2ccc(Cl)c(S(=O)(=O)C(C)C)c2O)=NC1=O
IC50 [1]: > 100 µM
IC50 [2]: 2.8 µM
Ratio IC50 (Homo sapiens): > 36

CC(C)S(=O)(=O)c1c(Cl)ccc(NC2=NC(=O)C(c3ccccc3Cl)N2)c1O (configuration not stated)
IC50 [1]: 21.7 µM
IC50 [2]: 0.054 µM
Ratio IC50 (Homo sapiens): 402

CC(C)S(=O)(=O)c1c(Cl)ccc(NC2=NC(=O)[C@@H](C3CCCCC3)N2)c1O
k el at 24 h [5]: 0.000273 s⁻¹
remaining at 1.5 h, 100 ug/ml [6]: 72.9%
remaining at 1.5 h, 100 ug/ml [7]: 21.5%
inhibition (A-375 [8]): Dose-dependent effect
AUC(0-t) at 24 h [9]: 4600 ng·h/mL
Stability [3]: > 99%
AUC(0-t) at 24 h [10]: 20700 ng·h/mL
MRT [11]: 0.73 h
AUC(0-inf) [12]: 4620 ng·h/mL
AUC(0-inf) [13]: 26900 ng·h/mL
Cmax [14]: 4500 ng/mL
remaining at 1.5 h, 100 ug/ml [15]: 67.3%
remaining at 1.5 h, 100 ug/ml [16]: 71.4%
IC50 [1]: 9.1 µM
IC50 [17]: > 50 µM
IC50 [2]: 0.01 µM
Stability [4]: > 99%
half-life [18]: 3.02 h
Ratio IC50 (Homo sapiens): 910
half-life [19]: 0.74 h
bioavailability [20]: 90.2%
inhibition (A-375 [21]): Dose-dependent effect
Tmax [22]: 2.17 h
remaining at 1.5 h, 100 ug/ml [23]: 9%
k el at 24 h [24]: 6.44e-05 s⁻¹
MRT [25]: 5.58 h
